In ChEMBL document CHEMBL1148202, “Lasonolides C-g, five new lasonolide compounds from the sponge Forcepia sp” (J Nat Prod, 2004):

How the values were obtained:
Format in all cases: functional, cell-based
A549 = assay: Cytotoxicity against human A549 cells
Procedure, shortened: (§1)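 Human tumour cell lines (A549 lung adenocarcinoma, PANC-1 pancreatic, NCI/ADR-RES […], formerly MCF-7/ADR) obtained from ATCC. In vitro proliferation inhibition run by a previously described protocol. Each sample assayed at least three times to derive the final IC50.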

PANC-1 = assay: Cytotoxicity against human PANC1 cells; procedure, shortened: as §1
NCI/ADR-RES = assay: Cytotoxicity against human NCI/ADR-RES cells; procedure, shortened: as §1

Row | Structure (SMILES) | IC50 (A549) | IC50 (PANC-1) | IC50 (NCI/ADR-RES)
1 | CC1=C/[C@H]2O[C@@H](C/C=C/C=C/C(=O)O[C@@H]3C[C@@H](/C=C/C\C=C\1)O[C@@H](C/C=C\C[C@@H](O)C(=O)O)[C@]3(C)CO)C[C@H](O)[C@H]2C [LASONOLIDES F] | > 9000 nM | 15600 nM | > 9000 nM
2 | CCOC(=O)[C@H](O)C/C=C\C[C@@H]1O[C@@H]2/C=C/C/C=C/C(C)=C\[C@H]3O[C@@H](C/C=C/C=C/C(=O)O[C@H](C2)[C@@]1(C)CO)C[C@H](O)[C@H]3C [LASONOLIDE E] | 310 nM | 570 nM | > 8000 nM
3 | C=C(COC(=O)[C@H](O)C/C=C\C[C@@H]1O[C@@H]2/C=C/C/C=C/C(C)=C\[C@H]3O[C@@H](C/C=C/C=C/C(=O)O[C@H](C2)[C@@]1(C)CO)C[C@H](O)[C@H]3C)C(O)CC(C)C (stereo partly drawn) [LASONOLIDE C] | 130 nM | 380 nM | 1120 nM
4 | C=C(CCC(C)C)COC(=O)[C@H](O)C/C=C\C[C@@H]1O[C@@H]2/C=C/C/C=C/C(C)=C\[C@H]3O[C@@H](C/C=C/C=C/C(=O)O[C@H](C2)[C@@]1(C)CO)C[C@H](O)[C@H]3C [LASONOLIDE A] | 8.6 nM | 89 nM | 490 nM
5 | CC1=C/[C@H]2O[C@@H](C/C=C/C=C/C(=O)O[C@@H]3C[C@@H](/C=C/C\C=C\1)O[C@@H](C/C=C\CCO)[C@]3(C)CO)C[C@H](O)[C@H]2C [LASONOLIDE D] | 4500 nM | 4890 nM | > 9000 nM
6 | C=C(COC(=O)[C@H](O)C/C=C\C[C@@H]1O[C@@H]2/C=C/C/C=C/C(C)=C\[C@H]3O[C@@H](C/C=C/C=C/C(=O)O[C@H](C2)[C@@]1(C)COC(=O)CCCCCCCCCCC)C[C@H](O)[C@H]3C)C(O)CC(C)C (stereo partly drawn) [LASONOLIDE G] | > 6000 nM | > 6000 nM | > 6000 nM
